Values after ≈ are worked out from the molar mass of the structure shown.
How the values were obtained:
Format in all cases: functional
[1] = Antiviral Activity against herpes simplex virus-1 (McIntyre) in rabbit kidney cell; conditions: Oryctolagus cuniculus
MOLT-4F = assay: Inhibitory activity against Molt/4F cell line; conditions: Homo sapiens, read-out: ID50 (the source's name)
In short: (§1)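 Tumour cells, (5-7.5) × 10^4 per well in growth medium, exposed to varying compound concentrations and allowed to proliferate 48 or 72 h at 37 °C in humidified CO2 atmosphere; cell counts by Coulter counter; value is 50% inhibitory dose. FM3A TK- and TK-/HSV-2 TK+ lines derived from FM3A/0 and grown in the same medium.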

[2] = Antiviral Activity against herpes simplex virus-2 (G) in rabbit kidney cell; conditions: Oryctolagus cuniculus
[3] = Antiviral Activity against herpes simplex virus-1 TK- VMW 1837 in rabbit kidney cell; conditions: Oryctolagus cuniculus
[4] = Antiviral Activity against herpes simplex virus-2 (Lyons) in rabbit kidney cell; conditions: Oryctolagus cuniculus
Mus musculus [5] = assay: Compound was evaluated in nu/nu mice infected with TK- HSV-1 (VMW-1837) to increase the mean survival time when applied topically at 10% after 52 days
In short: (§2)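 Athymic nu/nu mice, 25-30 days old, 15-20 g, inoculated intracutaneously in lumbosacral area with TK- HSV-1 VMW 1837, 10^5 CCID50 in 50 μL; topical 10% (v/v in DMSO) applied four times daily for 5 days from infection; DMSO placebo. Mean day of lesions/hind-leg paralysis and survival followed 52 days; survivors counted as 52-day.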

[6] = Antiviral Activity against herpes simplex virus-1 (KOS) in rabbit kidney cell; conditions: Oryctolagus cuniculus
FM3A [7] = assay: Inhibitory activity against FM3A TK- cell line; conditions: Mus musculus, read-out: ID50 (the source's name); in short: as §1
Mus musculus [8] = assay: Tested for the appearance of skin lesions or paralysis of the legs after 39 days when administered intraperitoneally at 100 mg/kg per day; conditions: route intraperitoneal
In short: (§3)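 Athymic nu/nu mice, 25-30 days old, 15-20 g, inoculated intracutaneously in lumbosacral area with TK- HSV-1 VMW 1837, 10^5 CCID50 in 50 μL; intraperitoneal dosing 100 mg/kg per day, twice daily for 5 days from infection, in carboxymethylcellulose or water. Mean day of lesions/hind-leg paralysis and mean survival recorded over 39 days; survivors counted as 39-day.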

Mus musculus [9] = assay: Compound was evaluated in nu/nu mice infected with TK- HSV-1 (VMW-1837) to increase the mean survival time when administered intraperitoneally at 100 mg/kg per day after 39 days; conditions: route intraperitoneal; in short: as §3
[10] = Antiviral Activity against herpes simplex virus-2 (196) in rabbit kidney cell; conditions: Oryctolagus cuniculus
Mus musculus [11] = assay: Tested for the appearance of skin lesions or paralysis of the legs after 52 days when applied topically at 10% after 52 days; in short: as §2
[12] = Antiviral Activity against herpes simplex virus-1 (F) in rabbit kidney cell; conditions: Oryctolagus cuniculus
[13] = Antiviral Activity against vaccinia virus in rabbit kidney cell; conditions: Oryctolagus cuniculus
Raji = assay: Inhibitory activity against Raji cell line; conditions: Homo sapiens, read-out: ID50 (the source's name); in short: as §1
FM3A [14] = assay: Inhibitory activity against FM3A TK-/HSV-2 TK+ cell line; conditions: Mus musculus, […] TK-/HSV-2 TK+; read-out: ID50 (the source's name); in short: as §1
FM3A [15] = assay: Inhibitory activity against FM3A/0 cell line; conditions: Mus musculus, read-out: ID50 (the source's name); in short: as §1
L1210 = assay: Inhibitory activity against L1210 cell line; conditions: Mus musculus, read-out: ID50 (the source's name); in short: as §1
[16] = Antiviral Activity against herpes simplex virus-1 TK- B2006 in rabbit kidney cell; conditions: Oryctolagus cuniculus
[17] = Antiviral Activity against vesicular stomatitis virus in rabbit kidney cell; conditions: Oryctolagus cuniculus

Row | SMILES | MIC [1] | IC50 (MOLT-4F) | MIC [2] | MIC [3] | MIC [4] | Mean survival time (Mus musculus [5]) | MIC [6] | IC50 (FM3A [7]) | Activity (Mus musculus [8]) | Mean survival time (Mus musculus [9]) | MIC [10] | Activity (Mus musculus [11]) | MIC [12] | MIC [13] | IC50 (Raji) | IC50 (FM3A [14]) | IC50 (FM3A [15]) | IC50 (L1210) | MIC [16] | MIC [17]
1 | O=c1[nH]c(=O)n([C@H]2C[C@H](O)[C@@H](CO)O2)cc1/C=C/Br [BRIVUDINE] | 0.01 mg/L (≈ 0.03 µM) | > 100 mg/L | 2 mg/L (≈ 6 µM) | 300 mg/L (≈ 901 µM) | 20 mg/L (≈ 60 µM) | 39.6 days | 0.02 mg/L (≈ 0.06 µM) | 0.31 mg/L (≈ 0.931 µM) | 10.2 | 33.8 days | 100 mg/L (≈ 300 µM) | 8.2 | 0.01 mg/L (≈ 0.03 µM) | 7 mg/L (≈ 21 µM) | 73 mg/L (≈ 219 µM) | 0.0005 mg/L (≈ 0.0015 µM) | 9.4 mg/L (≈ 28.2 µM) | 22 mg/L (≈ 66 µM) | 100 mg/L (≈ 300 µM) | > 400 mg/L
2 | COC(CC1CN(C)P(=O)(OC[C@H]2O[C@@H](n3cc(/C=C/Br)c(=O)[nH]c3=O)C[C@@H]2O)O1)Sc1ccccc1 (stereo partly specified) | 0.4 mg/L (≈ 0.647 µM) | > 100 mg/L | > 400 mg/L | > 400 mg/L | > 400 mg/L | – | 0.1 mg/L (≈ 0.162 µM) | 12.4 mg/L (≈ 20.1 µM) | – | – | > 400 mg/L | – | 0.1 mg/L (≈ 0.162 µM) | ≥ 400 mg/L | > 100 mg/L | 0.003 mg/L (≈ 0.00485 µM) | 82 mg/L (≈ 133 µM) | > 100 mg/L | > 400 mg/L | > 400 mg/L
3 | Nc1nc2c(ncn2COCCO)c(=O)[nH]1 [ACYCLOVIR] | 0.2 mg/L (≈ 0.888 µM) | > 100 mg/L | 0.02 mg/L (≈ 0.0888 µM) | 10 mg/L (≈ 44.4 µM) | 0.1 mg/L (≈ 0.444 µM) | 46.2 days | 0.2 mg/L (≈ 0.888 µM) | 0.62 mg/L (≈ 2.75 µM) | 17.2 | 30.4 days | 0.07 mg/L (≈ 0.311 µM) | 40.8 | 0.1 mg/L (≈ 0.444 µM) | 150 mg/L (≈ 666 µM) | > 100 mg/L | 0.0009 mg/L (≈ 0.004 µM) | 17 mg/L (≈ 75.5 µM) | 41 mg/L (≈ 182 µM) | 20 mg/L (≈ 88.8 µM) | > 400 mg/L
4 | CN1CCOP1(=O)OCCOCn1cnc2c(O)nc(N)nc21 (stereo unspecified) | – | > 100 mg/L | 0.2 mg/L (≈ 0.581 µM) | – | – | – | 0.2 mg/L (≈ 0.581 µM) | – | – | – | – | – | – | 400 mg/L (≈ 1160 µM) | > 100 mg/L | – | > 100 mg/L | > 100 mg/L | – | > 400 mg/L
5 | CN1CC(CC2SCCCS2)OP1(=O)OC[C@H]1O[C@@H](n2cc(/C=C/Br)c(=O)[nH]c2=O)C[C@@H]1O (stereo partly specified) | > 200 mg/L | > 100 mg/L | 150 mg/L (≈ 257 µM) | 300 mg/L (≈ 513 µM) | > 200 mg/L | – | 200 mg/L (≈ 342 µM) | 32 mg/L (≈ 54.8 µM) | – | – | > 200 mg/L | – | 150 mg/L (≈ 257 µM) | 200 mg/L (≈ 342 µM) | > 100 mg/L | 0.018 mg/L (≈ 0.0308 µM) | 48 mg/L (≈ 82.1 µM) | > 100 mg/L | 150 mg/L (≈ 257 µM) | > 200 mg/L
6 | CN1CCOP1(=O)OC[C@H]1O[C@@H](n2cc(/C=C/Br)c(=O)[nH]c2=O)C[C@@H]1O (stereo partly specified) | 0.04 mg/L (≈ 0.0885 µM) | > 100 mg/L | 10 mg/L (≈ 22.1 µM) | > 400 mg/L | 200 mg/L (≈ 442 µM) | – | 0.02 mg/L (≈ 0.0442 µM) | 1.3 mg/L (≈ 2.87 µM) | – | – | > 400 mg/L | – | 0.07 mg/L (≈ 0.155 µM) | 20 mg/L (≈ 44.2 µM) | > 100 mg/L | 0.0008 mg/L (≈ 0.00177 µM) | 48 mg/L (≈ 106 µM) | 90 mg/L (≈ 199 µM) | > 400 mg/L | > 400 mg/L

From ChEMBL document CHEMBL1124895, “Synthesis and biological evaluation of some cyclic phosphoramidate nucleoside derivatives” (1990)
